Experiment [1] has as its target T1, Estrogen receptor (Homo sapiens, UniProt P03372).
T1 sequence (P03372 whole entry): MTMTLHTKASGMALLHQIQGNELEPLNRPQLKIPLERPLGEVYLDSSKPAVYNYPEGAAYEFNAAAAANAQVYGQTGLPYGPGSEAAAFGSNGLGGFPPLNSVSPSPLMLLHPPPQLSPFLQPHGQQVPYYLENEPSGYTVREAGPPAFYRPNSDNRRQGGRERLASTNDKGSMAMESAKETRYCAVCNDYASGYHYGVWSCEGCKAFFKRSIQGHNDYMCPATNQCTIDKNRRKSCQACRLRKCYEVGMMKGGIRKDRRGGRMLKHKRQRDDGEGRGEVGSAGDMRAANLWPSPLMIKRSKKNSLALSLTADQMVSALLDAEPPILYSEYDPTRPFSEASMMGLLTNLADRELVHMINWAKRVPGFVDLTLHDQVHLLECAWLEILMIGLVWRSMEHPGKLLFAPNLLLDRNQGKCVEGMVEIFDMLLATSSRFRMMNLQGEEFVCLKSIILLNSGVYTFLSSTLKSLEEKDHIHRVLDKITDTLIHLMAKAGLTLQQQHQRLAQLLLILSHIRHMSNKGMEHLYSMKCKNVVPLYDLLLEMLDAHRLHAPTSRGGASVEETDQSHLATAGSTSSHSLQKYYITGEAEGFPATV
Nature of the experiment: Downregulation of human ERalpha in human MCF-7 cells after 24 hrs by in-cell Western immunoassay method. It counts as cell-based. The gist of the method: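 MCF-7 cells at 3000 cells/well treated 24 h (3 μM screen or dose-response); formaldehyde-fixed, Triton-permeabilized, stained with rabbit HC-20 anti-ERα overnight at 4 °C, IR secondary plus Cell Tag 700 normalization; in-cell Western imaging, ERα relative to vehicle, average of at least three independent experiments.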

Experiment [2] deals with T2, Estrogen receptor (Homo sapiens) (UniProt P03372).
T2 sequence (whole entry): T1 sequence (P03372 whole entry)
As to the kind of experiment: Downregulation of human ERalpha in human MCF-7 cells at 3 x 10^-6 M after 24 hrs by Western blot method. It is filed as cell-based. In a few lines: (§1)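 MCF-7 cells treated 24 h at 3 × 10−10, 3 × 10−8 or 3 × 10−6 M; whole-cell extracts with protease/phosphatase inhibitors, 10% SDS-PAGE, nitrocellulose, probed with anti-ERα F10 and β-actin; ERα given as percent of vehicle.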
(In general: Immunoblotting shows a protein as a band on a membrane.)

For experiment [3], the target named is T1, Estrogen receptor. As to the kind of experiment: Downregulation of ERalpha in human MCF-7 cells assessed as reduction of estradiol-induced pS2 mRNA levels after 24 hrs by RT-PCR method. It is filed as cell-based. In a few lines: (§2)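 MCF-7 cells in full medium (5% FBS) with 3 × 10−10 M E2, treated 24 h across a concentration range; TRIzol RNA, reverse transcription, SYBR green qPCR for GREB1, PgR or pS2 normalized to 36B4, fold change versus vehicle; mean ± SD of at least two independent experiments in triplicate.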

The target in experiment [4] is T2, Estrogen receptor (Homo sapiens). As to the kind of experiment: Downregulation of ER-alpha levels in ER-positive human MCF-7 cells at 3 uM after 24 hrs by in-cell Western assay.
The target of experiment [5] is T1, Estrogen receptor. As to the kind of experiment: Downregulation of ERalpha in human MCF-7 cells assessed as reduction of estradiol-induced GREB1 mRNA levels after 24 hrs by RT-PCR method. It is filed as cell-based. The gist of the method: as §2
Experiment [6] relates to MCF7. Nature of the experiment: Antiproliferative activity against ER-positive human MCF7 cells after 6 days by WST-1 assay. It counts as functional, cell-based. The conditions noted are these: MCF7, 144 h. The gist of the method: (§3)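 MCF-7 cells (ATCC), 6-day compound exposure; viability by WST-1 absorbance at 450 nm, expressed relative to vehicle-treated controls. Run in triplicate; 3 μM single-concentration screen values are averages of two to three independent experiments. Dose-response curves give IC50.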
A general note: Formazan colour is commonly taken as a measure of viable cells.

Experiment [7] relates to MCF7. As to the kind of experiment: Antiproliferative activity against ER-positive human MCF7 cells at 3 uM after 6 days by WST-1 assay. It is filed as functional. The gist of the method: as §3
Another experiment concerns MDA-MB-231. As to the kind of experiment: Antiproliferative activity against ERalpha-negative human MDA-MB-231 cells at 3 uM after 6 days by WST-1 assay. It counts as functional, cell-based. In a few lines: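 ERα-negative MDA-MB-231 breast cancer cells screened for proliferation with compound at 3 μM; WST-1 read-out at 450 nm after 6 days, relative to vehicle.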
The target in experiment [8] is T1, Estrogen receptor. Nature of the experiment: Displacement of [3H]estradiol from full-length human ERalpha receptor by scintillation counting. (Displacement assays read how much labelled ligand stays bound in the presence of the test substance.)
Experiment [9] deals with T1, Estrogen receptor. Nature of the experiment: Downregulation of ERalpha in human MCF-7 cells assessed as reduction of estradiol-induced PgR mRNA levels after 24 hrs by RT-PCR method. It is filed as cell-based. In a few lines: as §2
Experiment [10] deals with T2, Estrogen receptor (Homo sapiens). Nature of the experiment: Downregulation of human ERalpha in human MCF-7 cells at 3 x 10^-8 M after 24 hrs by Western blot method. It counts as cell-based. In a few lines:
as §1

For experiment [11] the target is unchanged. As to the kind of experiment: Displacement of [3H]estradiol from full-length human ERalpha receptor by scintillation counting relative to estradiol.
The target is the same in experiment [12]. Nature of the experiment: Downregulation of human ERalpha in human MCF-7 cells at 3 x 10^-10 M after 24 hrs by Western blot method. It counts as cell-based. In a few lines: as §1

Molecules are shown by their SMILES. The source made the active and inactive calls. No cut-off for these calls is given here.

For the molecule `O=C(O)/C=C/c1ccc(C(=C2C3CC4CC(C3)CC2C4)c2ccc(O)cc2)cc1`, the half-maximal inhibitory concentration (IC50) – broadly, the concentration at which inhibition is half-maximal – stood at 17 nM against Estrogen receptor [1]; 500 nM at Estrogen receptor [3]; 500 nM at Estrogen receptor [5]; 31 nM in the experiment on MCF7 [6]; 500 nM on Estrogen receptor [9]. In addition, the outcome (in experiment [2]; in experiment [4]; in the experiment on MCF7 [7]; in [10]; in experiment [12]) was Active. For the same molecule, the result in the experiment on MDA-MB-231 was inactive. Besides, the Ki – broadly, the equilibrium dissociation constant of an inhibitor or competing ligand from its target – at Estrogen receptor [8] came to 0.4 nM. Besides, in experiment [11], the RBA turned out to be 51%.

Source of the values: ChEMBL document CHEMBL4011648, “Adamantyl Antiestrogens with Novel Side Chains Reveal a Spectrum of Activities in Suppressing Estrogen Receptor Mediated Activities in Breast Cancer Cells” (J Med Chem, 2017).
